Article PMC9918595 (Molecular imaging and biology, 2022)
“And” between values parts separate entries of the source, which are not always exact repeats. Identical values can stand only once. “Also recorded” adds a separate entry of the source. Like-named read-outs stand apart in the source and are kept apart here.

What was measured:
[1] = in vivo studies; cited from earlier work
human TRPC5 [2] = settings: whole-cell manual patched clamp assay; cited from earlier work
[3] = test system: wide range of molecular targets including ion channels (TRPV, TRPM), receptors (dopamine D1 and D2, NMDA, TNF-α) and enzymes (acetylcholinesterase, tyrosine …); settings: patch clamp assay; cited from earlier work
human TRPC5 [4] = settings: calcium flux assay; cited from earlier work
TRPC5 [5] = molecular target: T1, TRPC5 (Rattus norvegicus, UniProt Q8VD38); test: In vitro autoradiography study of the rat brain; assay type: binding, Sprague Dawley rats
T1 sequence (Q8VD38 1-974): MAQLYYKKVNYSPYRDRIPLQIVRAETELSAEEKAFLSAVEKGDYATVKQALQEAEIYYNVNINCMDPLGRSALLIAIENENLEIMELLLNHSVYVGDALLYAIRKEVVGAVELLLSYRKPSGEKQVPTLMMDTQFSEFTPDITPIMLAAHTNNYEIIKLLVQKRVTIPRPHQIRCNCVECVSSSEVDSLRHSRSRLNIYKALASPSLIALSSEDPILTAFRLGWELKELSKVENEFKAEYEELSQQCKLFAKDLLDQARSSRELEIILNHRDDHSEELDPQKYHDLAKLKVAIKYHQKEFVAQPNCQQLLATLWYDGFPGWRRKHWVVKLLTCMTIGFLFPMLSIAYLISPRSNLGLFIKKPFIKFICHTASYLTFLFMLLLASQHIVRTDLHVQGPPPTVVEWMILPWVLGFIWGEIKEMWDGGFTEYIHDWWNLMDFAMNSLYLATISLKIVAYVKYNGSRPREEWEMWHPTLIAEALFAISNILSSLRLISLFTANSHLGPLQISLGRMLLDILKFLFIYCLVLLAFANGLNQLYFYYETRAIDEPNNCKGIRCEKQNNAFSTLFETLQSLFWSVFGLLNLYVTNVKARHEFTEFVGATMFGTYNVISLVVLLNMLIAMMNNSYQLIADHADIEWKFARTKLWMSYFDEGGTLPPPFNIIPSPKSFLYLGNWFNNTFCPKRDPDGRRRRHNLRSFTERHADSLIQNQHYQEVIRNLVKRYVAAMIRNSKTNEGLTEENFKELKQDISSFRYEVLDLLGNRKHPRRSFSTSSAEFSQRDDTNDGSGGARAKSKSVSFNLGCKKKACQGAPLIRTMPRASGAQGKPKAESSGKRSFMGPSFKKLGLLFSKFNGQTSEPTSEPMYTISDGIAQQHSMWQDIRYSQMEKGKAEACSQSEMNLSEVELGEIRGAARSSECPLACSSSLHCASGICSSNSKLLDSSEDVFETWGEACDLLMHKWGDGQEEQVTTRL

[6] = Solubility of the radiotracer in dose formulation; assay type: physicochemical
TRPC5 [7] = test: MicroPET brain study of the nonhuman primate; assay type: in vivo, cynomolgus macaques
Outline: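 Adult male cynomolgus macaques (9–10 kg), two tracer scans in each of two animals; fasted 12 h, ketamine (10–20 mg kg−1) plus glycopyrrolate ([…]) i.m., intubated, 0.8–2.0% isoflurane/oxygen. Venous catheter; 10 min positioning and 45 min attenuation transmission scans. IV bolus ~0.35 GBq (injected mass ~4.2 μg); 0–120 min dynamic scan (3×1, 4×2, 3×3, 20×5 min frames).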

[8] = LogD7.4 measurement, shake flask method; assay type: physicochemical; settings: n-octanol / PBS pH 7.4, n = 3
TRPC5 [9] = molecular target: T2, TRPC5 (Mus musculus, UniProt Q9QX29); assay type: in vivo, 129S1/SvImJ mice; settings: 129S1/SvImJ wild-type mice
T2 sequence (Q9QX29 1-975): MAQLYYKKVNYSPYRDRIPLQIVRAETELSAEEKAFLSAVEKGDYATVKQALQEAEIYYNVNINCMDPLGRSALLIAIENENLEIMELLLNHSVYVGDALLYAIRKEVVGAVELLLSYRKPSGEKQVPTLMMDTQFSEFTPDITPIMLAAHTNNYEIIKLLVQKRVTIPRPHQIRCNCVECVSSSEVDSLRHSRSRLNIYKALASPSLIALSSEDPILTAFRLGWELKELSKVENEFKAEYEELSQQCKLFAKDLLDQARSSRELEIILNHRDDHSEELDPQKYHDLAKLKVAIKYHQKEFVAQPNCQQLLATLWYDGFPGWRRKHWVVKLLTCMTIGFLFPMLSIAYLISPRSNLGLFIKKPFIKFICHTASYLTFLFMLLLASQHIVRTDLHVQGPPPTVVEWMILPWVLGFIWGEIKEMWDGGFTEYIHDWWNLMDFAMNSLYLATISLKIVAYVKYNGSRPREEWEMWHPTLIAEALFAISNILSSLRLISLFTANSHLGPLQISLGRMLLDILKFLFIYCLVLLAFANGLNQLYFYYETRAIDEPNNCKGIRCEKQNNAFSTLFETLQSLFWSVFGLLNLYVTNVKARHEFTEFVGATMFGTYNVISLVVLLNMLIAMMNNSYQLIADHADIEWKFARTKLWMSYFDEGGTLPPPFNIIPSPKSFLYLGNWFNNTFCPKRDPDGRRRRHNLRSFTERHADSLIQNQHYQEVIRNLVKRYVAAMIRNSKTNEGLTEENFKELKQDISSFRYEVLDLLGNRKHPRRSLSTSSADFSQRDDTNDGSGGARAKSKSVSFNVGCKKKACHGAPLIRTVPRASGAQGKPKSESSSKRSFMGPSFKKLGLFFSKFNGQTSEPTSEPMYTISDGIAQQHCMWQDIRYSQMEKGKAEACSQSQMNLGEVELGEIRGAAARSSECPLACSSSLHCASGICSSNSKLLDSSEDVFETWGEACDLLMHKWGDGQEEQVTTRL

TRPC5 [10] = assay type: in vivo, 129S1/SvImJ mice; settings: 129S1/SvImJ TRPC5 knockout mice
[11] = Ex vivo biodistribution study; assay type: in vivo, Sprague Dawley rats; settings: for Tracer uptake, Blood / Tracer uptake, Brain / Tracer uptake, Fat / Tracer uptake, Heart / Tracer uptake, Kidney / Tracer uptake, Lung / Tracer uptake, Muscle / Tracer uptake, Pancreas / Tracer uptake, Small intestine / Tracer uptake, Spleen / Tracer uptake, Thymus / Tracer uptake, Liver: iv, n = 4

## Cn1c(=O)n(CCCO)c(=O)c2c1nc(Oc1cccc(Cl)c1)n2Cc1ccc(Cl)cc1 [HC070]
[1]
  anxiolytic and antidepressant function: carries anxiolytic and antidepressant function
  oral bioavailability: orally bioavailable
Human TRPC5 [2]
  IC50: 0.52 nM
[3]
  selectivity over a wide range of molecular targets: at least 400 fold
Human TRPC5 [4]
  IC50: 9.3 nM

## Cn1c(=O)n(CCCO)c(=O)c2c1nc(Oc1cccc(OC(F)(F)F)c1)n2Cc1ccc(Cl)cc1 [HC608]
TRPC5 [5]; cold blocker at 1 μM
  blocking of [^11C]HC070 binding in rat brain sections: significantly reduced binding; also recorded: able to reduce the radioactivity signal in the tissue slides very well; also recorded: significantly blocked

## [11CH3]n1c(=O)n(CCCO)c(=O)c2c1nc(Oc1cccc(Cl)c1)n2Cc1ccc(Cl)cc1 [[^11C]HC070]
[6]; dose formulation, ethanol/saline
  solubility: good solubility; also recorded: improved solubility in ethanol/saline medium
[6]; dose solution without Kolliphor HS15
  residue retaining inside surface of a glass vial or a syringe: little percentage of retaining was detected
TRPC5 [7]; macaque, highest regional radioactivity
  regional brain uptake, prefrontal cortex (SUV): 2.88
TRPC5 [7]; macaque, initial time (5 min), average
  fold higher brain uptake compared with [^11C]HC608: 2.4 fold
TRPC5 [7]; male cynomolgus macaque
  time of maximum brain uptake post-injection: 3 to 5 min
TRPC5 [7]; male cynomolgus macaque, iv, 0-120 min dynamic PET
  maximum total brain uptake (SUV): ~ 2.2 and 2.2
TRPC5 [5]; 1.11 MBq/slide, room temperature, 30 min
  regional accumulation in rat brain sections: highest accumulation in the TRPC5-enriched colliculus, striatum, cortex, and thalamus regions
TRPC5 [5]; autoradiography with HC608 block
  binding specificity in rat brain sections: specifically binds TRPC5 sites in rat brain sections
[8]
  logD7.4: 1.08 ± 0.04
TRPC5 [9]
  time of peak brain uptake: ~ 1.0 min
TRPC5 [9]; iv, 0-60 min dynamic PET, n = 3
  peak brain uptake (SUV): 1.13 and ~ 1.13 and 1.13 ± 0.08
TRPC5 [10]
  time of peak brain uptake: ≤ 2 min
[11]; SD rats, 5 min/60 min
  brain uptake ratio from 5 min to 60 min: 4.5
[11]; SD rats, 5 min post injection
  Tracer uptake, Blood: 0.13±0.02 %I.D./gram
  Tracer uptake, Brain: 0.47±0.10 %I.D./gram
  Tracer uptake, Fat: 0.07±0.02 %I.D./gram
  Tracer uptake, Heart: 0.94±0.12 %I.D./gram
  Tracer uptake, Kidney: 1.28±0.28 %I.D./gram
  Tracer uptake, Lung: 0.72±0.07 %I.D./gram
  Tracer uptake, Muscle: 0.12±0.01 %I.D./gram
  Tracer uptake, Pancreas: 1.33±0.30 %I.D./gram
  Tracer uptake, Small intestine: 1.16±0.11 %I.D./gram
  Tracer uptake, Spleen: 0.73±0.17 %I.D./gram
  Tracer uptake, Thymus: 0.47±0.08 %I.D./gram
[11]; SD rats, 30 min post injection
  Tracer uptake, Blood: 0.12±0.02 %I.D./gram
  Tracer uptake, Brain: 0.18±0.01 %I.D./gram
  Tracer uptake, Fat: 0.31±0.09 %I.D./gram
  Tracer uptake, Heart: 0.33±0.03 %I.D./gram
  Tracer uptake, Kidney: 0.46±0.03 %I.D./gram
  Tracer uptake, Liver: 1.70±0.18 %I.D./gram
  Tracer uptake, Lung: 0.41±0.07 %I.D./gram
  Tracer uptake, Muscle: 0.17±0.02 %I.D./gram
  Tracer uptake, Pancreas: 0.47±0.01 %I.D./gram
  Tracer uptake, Small intestine: 3.01±0.23 %I.D./gram
  Tracer uptake, Spleen: 0.20±0.02 %I.D./gram
  Tracer uptake, Thymus: 0.24±0.02 %I.D./gram
[11]; SD rats, 60 min post injection
  Tracer uptake, Blood: 0.12±0.01 %I.D./gram
  Tracer uptake, Brain: 0.09±0.02 %I.D./gram
  Tracer uptake, Fat: 0.35±0.12 %I.D./gram
  Tracer uptake, Heart: 0.20±0.03 %I.D./gram
  Tracer uptake, Kidney: 0.33±0.05 %I.D./gram
  Tracer uptake, Liver: 1.88±0.13 %I.D./gram
  Tracer uptake, Lung: 0.23±0.07 %I.D./gram
  Tracer uptake, Muscle: 0.13±0.02 %I.D./gram
  Tracer uptake, Pancreas: 0.33±0.06 %I.D./gram
  Tracer uptake, Small intestine: 3.01±1.71 %I.D./gram
  Tracer uptake, Spleen: 0.13±0.01 %I.D./gram
  Tracer uptake, Thymus: 0.13±0.03 %I.D./gram
[11]; rats, ex vivo distribution
  clearance from plasma: cleared from plasma primarily through hepatobiliary metabolism
